Compound activity: PubChem BioAssay, several laboratories
KCC2 mod: KCC2 cotransporter modulators, thallium flux, primary screen, cell-based, HEK293 KCC2, FluoZin-2 fluorescence, MLSMR | B-score of Tl+ flux slope (higher = more flux/activation; lower = inhibition) at 10 µM | Solute carrier family 12 member 5 (Homo sapiens), Q9H2X9 | 2.2% of 190,000 active | KCC2 cells, thallium flux FluoZin-2 fluorescence;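 active = thallium flux slope and its plate-corrected score both differing from the plate sample mean at a set confidence after two filtering rounds, in either direction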;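 also: slope of fluorescence scaled to starting intensity during 10 to 20 s after thallium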
Target sequence (Q9H2X9 whole entry, looked up): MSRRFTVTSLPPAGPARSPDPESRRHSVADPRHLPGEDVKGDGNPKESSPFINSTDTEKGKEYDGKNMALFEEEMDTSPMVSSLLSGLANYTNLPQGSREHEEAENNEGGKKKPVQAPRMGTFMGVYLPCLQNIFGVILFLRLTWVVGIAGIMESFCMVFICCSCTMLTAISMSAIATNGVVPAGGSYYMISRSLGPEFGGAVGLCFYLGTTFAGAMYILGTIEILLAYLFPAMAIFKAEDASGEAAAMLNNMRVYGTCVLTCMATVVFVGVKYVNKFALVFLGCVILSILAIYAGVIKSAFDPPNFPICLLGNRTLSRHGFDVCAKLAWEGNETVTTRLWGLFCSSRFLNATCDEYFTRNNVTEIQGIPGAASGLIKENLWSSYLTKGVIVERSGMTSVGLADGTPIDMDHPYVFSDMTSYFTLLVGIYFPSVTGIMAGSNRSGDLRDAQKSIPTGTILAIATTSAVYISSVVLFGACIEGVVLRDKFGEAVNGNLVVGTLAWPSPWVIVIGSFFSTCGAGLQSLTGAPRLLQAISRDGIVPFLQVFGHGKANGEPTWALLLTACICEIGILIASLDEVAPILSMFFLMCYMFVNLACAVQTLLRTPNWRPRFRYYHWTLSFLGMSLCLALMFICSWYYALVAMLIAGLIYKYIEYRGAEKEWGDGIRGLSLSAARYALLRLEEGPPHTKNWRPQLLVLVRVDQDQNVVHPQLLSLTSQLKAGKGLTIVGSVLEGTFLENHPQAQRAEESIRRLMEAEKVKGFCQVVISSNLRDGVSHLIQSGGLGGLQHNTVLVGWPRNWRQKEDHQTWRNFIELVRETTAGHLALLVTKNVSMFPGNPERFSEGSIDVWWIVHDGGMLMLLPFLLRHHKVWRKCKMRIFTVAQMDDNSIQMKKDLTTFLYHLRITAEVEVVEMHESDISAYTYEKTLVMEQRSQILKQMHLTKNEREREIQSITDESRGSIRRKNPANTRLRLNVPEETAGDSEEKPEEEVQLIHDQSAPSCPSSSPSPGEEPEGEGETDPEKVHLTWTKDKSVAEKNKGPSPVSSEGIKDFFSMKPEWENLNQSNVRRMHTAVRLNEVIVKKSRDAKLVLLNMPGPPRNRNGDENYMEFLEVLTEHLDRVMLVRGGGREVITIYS
WT yeast gro inh: growth inhibition of WT strain, primary screen, mitochondrial fusion inhibitor project, WT and mutant strains, chemical genetic; mitochondrial fusion phenotypic screen; inhibition, % at 10 µM; 2.1% of 190,000 active; AID 1362, 2008; in the data active = inhibition above about 58%; tested in S. cerevisiae
Pf gametocyte: late stage P. falciparum gametocyte viability inhibitors, primary screen, ATP luminescence, HTS; 0.065% of 150,000 active; P. falciparum stage V gametocytes, 24 h; inhibition, % at 10.9 µM; AID 743093, 2013;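 active = inhibition above the mean plus 3 SD of compounds within the control limits, set per campaign, cut at about 38% in these data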;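 also: 0% = DMSO wells and 100% = medium only without gametocytes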
b-catenin transl: modulators of beta-catenin nuclear translocation, primary screen, imaging, HeLa cells, immunofluorescence, high-content; nuclear translocation activity, % at 5 µM; 0.3% of 190,000 active; AID 1665, 2009;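 active = nuclear translocation activity above 50% at 5 µM, with a well cell count of 50 or more; inconclusive = wells under 50 cells across six images, flagged as toxic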;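 also: per-cell ratio of nuclear to cytoplasmic median beta-catenin stain intensity; plate controls were DMSO negative control for no effect and GSK-3 inhibitor IX positive control for full effect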
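Signal – beta-catenin immunofluorescence imaging with DAPI · Test system – human HeLa cell line · Dosing – 5 µM primary single dose, 0.1% DMSO, 0.02–20 µM confirmation series · Measure – % activation, nuclear-to-cytoplasmic median beta-catenin signal ratio per cell · Incubation – 24 h compound exposure at 37°C, 5% CO2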
MT stabilizer: microtubule stabilizers in HeLa cells, primary screen, imaging, high-content imaging; HeLa tubulin immunostaining HCS, 24 h; share of cells brighter than vehicle mean+2SD; % tubulin-high responders, % at 10 µM; 0.83% of 200,000 active; AID 2205, 2009;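 active = plate Z-score above 3 for both tubulin-high and condensed-nucleus cell shares, with cell loss under 80%, at 10 µM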;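 also: anti alpha tubulin signal scored within the nucleus-defined area of each cell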
KCC2 sec1: KCC2 modulators in sodium-free buffer, confirmation, cell-based, HEK293 KCC2, thallium flux, secondary assay. normalised thallium flux (F/F0 slope) at 10 µM. shares compounds with KCC2 mod. 15% of 3,700 active. FluoZin2 fluorescence; active compounds read high;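 active = thallium flux slope above the same plate's solvent-only control mean plus 3 SD; inconclusive = the two replicate wells disagree; inactive = no significant difference from solvent-only control wells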
KCC2 bumet counter: thallium flux persisting under bumetanide in KCC2 cells, confirmation, counter-screen for KCC2 modulator project, cell-based, HEK293 KCC2, FluoZin2, secondary assay 3; shares compounds with KCC2 mod; HEK293-KCC2 + bumetanide/ouabain; active compounds read high; normalized thallium flux at 10 µM; 49% of 3,700 active; AID 1714, 2009;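 active = thallium entry rate above the same plate's blocked-transporter control wells by more than 3 SD; inconclusive = the two repeat wells disagree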;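 also: raw slope of fluorescence over initial fluorescence between 10 and 20 s after thallium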
KCC2 sec2: KCC2 modulators without ouabain present, confirmation, cell-based, HEK293 KCC2, thallium flux, FluoZin2, secondary assay 2; shares compounds with KCC2 mod; thallium flux FluoZin2 fluorescence; actives lie on both sides; F/F0 rise rate, 10–20 s post-thallium; normalized thallium flux at 10 µM; 23% of 3,700 active;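 active = thallium flux slope more than 3 SD above or below the plate's solvent-only control mean, mostly below; inconclusive = the two repeat wells disagreed; inactive = no significant shift from solvent-only controls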;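 also: raw slope with 0.1% DMSO as baseline and bumetanide as block control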
HEK293 Tl flux: thallium flux modulation in parental HEK cells, confirmation, counter-screen for KCC2 modulator project, cell-based, counterscreen 1; shares compounds with KCC2 mod; HEK293 parental cells, thallium flux FluoZin2, ouabain; baseline-ratio fluorescence slope, 10–20 s after thallium; thallium flux rate (normalised fluorescence) at 10 µM; 46% of 3,700 active; AID 1716, 2009;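 active = thallium flux rate significantly above the same plate's solvent-only control wells, beyond their mean plus 3 SD; inconclusive = the two replicate wells gave conflicting results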
KCC2 retest ouab: KCC2 inhibitors and activators, ouabain retest, confirmation, HEK-KCC2 cells; shares compounds with KCC2 mod; HEK293-KCC2, thallium flux FluoZin2 fluorescence; bidirectional: low = inhibitor, high = activator; raw Tl+ flux slope (below DMSO = inhibition, above = activation) at 10 µM; 48% of 3,700 active;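 active = thallium flux slope beyond 3 SD from same-plate DMSO control mean in most replicates, usually higher, sometimes lower; inconclusive = repeat tests gave conflicting results; inactive = no significant difference from controls in most replicates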;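 also: slope of initial-normalized fluorescence between seconds 10 and 20 after thallium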
HEK counter2: native HEK Tl+ uptake effects, second counter-screen – HEK cells, counterscreen 2, counter-screen for KCC2 modulator project, confirmation; shares compounds with KCC2 mod; HEK293 parental, thallium flux FluoZin-2 fluorescence slope; thallium flux slope at 10 µM; 33% of 3,700 active;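 active = thallium flux slope above the same plate's solvent-control mean plus 3 SD in both duplicate wells; inconclusive = duplicate wells that disagreed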;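 also: run without ouabain in cells lacking the KCC2 cotransporter; slope of fluorescence scaled to its starting value between 10 and 20 s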
* hit, by the source's call; ? = inconclusive; nt = no result shown. Rows were chosen to be rich in hits. Some 4% of all compounds tested hit in one or more screens of this group.

SMILES | KCC2 mod | WT yeast gro inh | Pf gametocyte | b-catenin transl | MT stabilizer | KCC2 sec1 | KCC2 bumet counter | KCC2 sec2 | HEK293 Tl flux | KCC2 retest ouab | HEK counter2
COc1ccc2nc(NC(=O)c3cccnc3SC)sc2c1 | 1.67 | 31.6 | -4.4 | 0.0 | 2.9 | nt | nt | nt | nt | nt | nt
CCCCn1nnnc1SCC(=O)c1cc(Cl)ccc1OC | -1.32 | 28.3 | nt | -1.3 | 3.6 | nt | nt | nt | nt | nt | nt
Cc1cccc(N2CCN(C(=O)CCCn3c(=S)[nH]c4cc5c(cc4c3=O)OCO5)CC2)c1C | nt | -6.0 | -39.4 | -1.5 | 2.8 | 0.00746 | 0.0121* | 0.0305 | ? | ? | ?
Cc1ccc(/C=N/n2c(-c3ccco3)n[nH]c2=S)s1 | 2.11 | 12.2 | 2.9 | 2.2 | 3.0 | nt | nt | nt | nt | nt | nt
O=C(NNc1nc(-c2ccc(F)cc2)cs1)c1ccccc1 | -4.24* | 11.7 | nt | 0.4 | 3.2 | 0.0101 | 0.00737 | 0.0275* | 0.00477 | 0.0168* | 0.0113
S=c1[nH]nc(COc2ccc(Cl)cc2)o1 | -6.06* | -17.5 | 7.7 | -6.4 | 4.2 | 0.00722 | ? | 0.0217* | 0.00806 | ? | 0.011
CC(C)Cn1c(-c2ccc(Br)cc2)c[nH]c1=S | 22.1* | 40.6 | -18.1 | -1.5 | 0.6 | 0.0067 | 0.0278* | ? | 0.0246* | 0.0291* | 0.025*
Cn1nnc(NCc2cc(Br)ccc2OCc2cccs2)n1 | nt | -11.8 | nt | nt | 4.0 | 0.00706 | 0.00516 | 0.0261* | 0.00756 | ? | 0.0105
C[C@@H](OC(=O)c1[nH]cnc1C(=O)NCc1ccc(CNC(=O)OC(C)(C)C)cc1)c1ccccc1 | nt | nt | -16.3 | nt | nt | nt | nt | nt | nt | nt | nt
COc1cccc(CN2CCNC(=O)C2CC(=O)N2CCCCO2)c1OC (stereo not given) | -0.0433 | -9.4 | 11.1 | 0.4 | 3.3 | nt | nt | nt | nt | nt | nt
O=C1CC(N(O)C2CC(=O)N(Cc3ccccc3)C2=O)C(=O)N1Cc1ccccc1 (stereo not given) | nt | 11.2 | nt | -1.0 | 9.8 | 0.00511 | 0.00485 | 0.0257* | 0.00729 | ? | 0.0109
O=C(CN1CCOCC1)Nc1cccc(C(=O)Nc2cccc(C(F)(F)F)c2)c1 | -0.11 | -8.5 | -26.0 | -0.7 | 1.9 | nt | nt | nt | nt | nt | nt
COc1cc2c(cc1OC)C(C)N(C(=S)NC(=O)c1ccccc1)CC2 (stereo not given) | 20.5* | -7.6 | 19.4 | -0.2 | 1.5 | ? | 0.0625* | 0.0431* | 0.0413* | 0.0486* | 0.0295*
COc1ccc2c(c1OC)C(=O)N(c1ccc(C)cc1)C2 | -0.783 | nt | -4.7 | -0.3 | nt | nt | nt | nt | nt | nt | nt
CCOC(=O)c1c(C)n(C)c2ccc(OCC(O)CN3CCN(C)CC3)cc12 (stereo not given) | nt | 7.9 | nt | nt | 1.1 | nt | nt | nt | nt | nt | nt
CC(C)Oc1cccc(C(=O)NC(=S)Nc2cccnc2)c1 | 4.12 | 25.9 | 12.2 | -2.6 | 3.4 | nt | nt | nt | nt | nt | nt
Cc1nn(CCOc2cccc(Br)c2)c(C)c1[N+](=O)[O-] | -0.181 | 16.1 | 12.1 | -0.3 | 8.6 | nt | nt | nt | nt | nt | nt
O=C(NCc1nc(-c2ccccc2)cs1)c1ccccc1 | -4.27* | 10.0 | -7.2 | -2.1 | 2.6 | 0.00682 | ? | 0.0219* | 0.0076 | ? | 0.0115
Cc1nn(-c2ccc(F)cc2)c(Cl)c1/C=C(\CC(=O)O)c1nc2ccccc2s1 | -6.83* | 40.4 | nt | nt | 2.7 | 0.00881 | 0.00673 | ? | 0.00661 | 0.0133* | 0.00983
Cc1ccc(-c2n[nH]c(=S)c3ccccc23)cc1 | 8.94* | -18.2 | -14.6 | 5.0 | 3.4 | 0.00917 | 0.0246* | 0.0295 | 0.00975* | ? | 0.00954
O=C(NC(=S)Nc1cccc2cccnc12)c1cccs1 | 2.83* | 11.0 | 0.6 | 1.2 | 2.4 | 0.00759 | 0.00959* | 0.0319 | ? | ? | 0.00979
S=C(Nc1ccc(Cl)cc1Cl)NC1CCN(Cc2ccccc2)CC1 | -3.75* | 32.2 | -3.3 | -0.4 | 5.7 | 0.00741 | ? | 0.0288 | 0.00789 | 0.021* | ?
Cc1ccc(C(=O)N2CCN(c3ccc(NC(=S)NC(=O)c4cccs4)cc3)CC2)cc1 | 1.9 | 34.6 | -9.6 | -0.3 | 1.9 | nt | nt | nt | nt | nt | nt
Cc1nn(-c2ccccc2)c(C)c1/C=C/C(=O)OCC(=O)NC1CCS(=O)(=O)C1 (stereo not given) | nt | 8.4 | 13.4 | 1.0 | 2.4 | 0.0056 | 0.00441 | 0.027 | 0.00806 | 0.0177 | 0.0102
CCC(Sc1ncnc2sc(C)c(C)c12)C(=O)OC (stereo not given) | nt | 21.9 | nt | -5.5 | 2.0 | 0.0263* | 0.0565* | 0.0456* | 0.0418* | 0.0438* | 0.0364*
SMILES | KCC2 mod | WT yeast gro inh | Pf gametocyte | b-catenin transl | MT stabilizer | KCC2 sec1 | KCC2 bumet counter | KCC2 sec2 | HEK293 Tl flux | KCC2 retest ouab | HEK counter2
CC(C)(CC(=O)O)CC(=O)Nc1ccc(Oc2ccc(C(C)(C)C)cc2)nc1 | 4.85* | nt | -3.5 | -4.6 | nt | 0.00558 | 0.00445 | 0.0299 | 0.00715 | 0.0187 | 0.00982
Cc1cc(=O)[nH]c2ccc(Cl)cc12 | nt | -15.8 | nt | 8.3 | 1.6 | 0.00977 | 0.0052 | 0.0372 | 0.00437 | 0.0214 | 0.0109
CC(C)n1c(O)c(N=NC(=O)Cc2csc(N3CCOCC3)n2)c2ccccc21 | -2.12 | -3.7 | 4.4 | -1.9 | 2.3 | nt | nt | nt | nt | nt | nt
N#Cc1nc(COc2ccccc2F)oc1NCc1ccc(F)cc1 | nt | 1.8 | nt | 1.0 | 5.6 | 0.00592 | 0.00501 | ? | 0.00749 | ? | 0.0106
COc1ccccc1N1CCN(C(=O)c2oc3ccc(F)cc3c2C)CC1 | -0.979 | 56.6 | 15.4 | 0.1 | 20.1 | nt | nt | nt | nt | nt | nt
O=C(Nc1ccc(S(=O)(=O)NC2=NCCCCC2)cc1)c1ccccc1Cl | 1.61 | nt | 5.8 | -0.5 | nt | nt | nt | nt | nt | nt | nt
COc1cccc(/C=N/N2C(=O)CSC2=S)c1O | 3.54* | 3.4 | -10.2 | -0.6 | 6.8 | 0.0129* | 0.0156* | 0.0333 | 0.0105* | ? | ?
